{"data": "Published values pooled from the literature", "target": "Leukocyte tyrosine kinase receptor (LTK, Homo sapiens, UniProt P29376)", "note": "Protocols differ between the studies behind these lines."}
{"SMILES": "COc1cnc(Nc2cccc(S(N)(=O)=O)c2)nc1N1CCN(c2ccccc2)CC1", "test": "binding, competition with immobilised ligand", "conditions": "1 µM", "remaining binding [%]": 100}
{"SMILES": "N[C@@H]1CCN(c2nccc(-c3cnn4ncccc34)n2)C1", "test": "binding", "conditions": "1 µM", "remaining binding [%]": 100}
{"SMILES": "CNC(=O)[C@@H]1CC[C@@H](n2c(-c3ccc4cnccc4c3)nc3ccc(C(=O)NCc4cccc(C(N)=O)c4)cc32)C1", "test": "binding, competition with immobilised ligand", "conditions": "1 µM", "remaining binding [%]": 89}
{"SMILES": "COc1ncc2cc3ccccc3nc2c1C#N", "test": "cell-free assay, competition with immobilised ligand", "conditions": "5 µM", "remaining binding [%]": 100}
{"SMILES": "CCCOc1ccc([C@@H]2[C@@H](C(=O)O)[C@H](c3ccc4c(c3)OCO4)CN2CC(=O)Nc2c(CC)cccc2CC)cc1", "test": "cell-free assay, competition with immobilised ligand", "conditions": "1 µM", "remaining binding [%]": 100}
{"SMILES": "C[C@@H]1CCN(c2nccc(-c3cnn4ncccc34)n2)C1", "test": "binding", "conditions": "1 µM", "remaining binding [%]": 93}
{"SMILES": "Nc1ncc2c(n1)-c1c([nH]c3ccc(C#CC4CC4)cc13)CCCC2", "test": "binding, competition with immobilised ligand", "conditions": "1 µM", "remaining binding [%]": 100}
{"SMILES": "CSc1cccnc1N1CCN(Cc2nc3ccccc3[nH]2)CC1", "test": "cell-free assay, competition with immobilised ligand", "conditions": "1 µM", "remaining binding [%]": 89}
{"SMILES": "Cc1cnn2ncc(-c3ccnc(N(C)C)n3)c2c1", "test": "binding", "conditions": "1 µM", "remaining binding [%]": 98}
{"SMILES": "O=C(c1ccc(Nc2ncc(Cl)c(-c3cc4ccccc4s3)n2)cc1)N1CCC(N2CCCC2)CC1", "test": "binding, competition with immobilised ligand", "conditions": "1 µM", "remaining binding [%]": 100}
{"SMILES": "CN(CCCC(F)(F)F)c1nccc(-c2cnn3ncccc23)n1", "test": "binding", "conditions": "1 µM", "remaining binding [%]": 96}
{"SMILES": "O=C(NCCCN1CCOCC1)c1ccc(Nc2ncc(Cl)c(-c3ccc(Cl)s3)n2)cc1", "test": "binding, competition with immobilised ligand", "conditions": "1 µM", "remaining binding [%]": 100}
{"SMILES": "O=C(NS(=O)(=O)c1ccc(NCC2CCOCC2)c([N+](=O)[O-])c1)c1ccc(N2CCN(Cc3ccc(C(F)(F)F)cc3-c3ccc(Cl)cc3)CC2)cc1Oc1cnc2[nH]ccc2c1", "test": "cell-free assay, competition with immobilised ligand", "conditions": "1 µM", "remaining binding [%]": 100}
{"SMILES": "CCN1CCN(Cc2ccc(C(=O)Nc3ccc(C)c(Oc4ccc5c(c4)CC(=O)N5)c3)cc2C(F)(F)F)CC1", "test": "binding, competition with immobilised ligand", "conditions": "1 µM", "remaining binding [%]": 100}
{"SMILES": "CS(=O)(=O)N1CCCC(NC(=O)[C@H](CCC2CCCCC2)NC(=O)c2ccc(CNc3ncnc4c3nnn4-c3ccccc3)cc2)C1 (stereo partly shown)", "test": "cell-free assay, competition with immobilised ligand", "conditions": "0.1 µM", "remaining binding [%]": 100}
{"SMILES": "O=C(NCC1CCOCC1)c1n[nH]cc1NC(=O)c1c(F)cccc1F", "test": "binding, competition with immobilised ligand", "conditions": "1 µM", "remaining binding [%]": 100}
{"SMILES": "CC(C)CC(=O)N1CCc2nc(-c3ccc(Br)cc3)nc(N(C)Cc3ccccc3)c2C1", "test": "cell-free assay, competition with immobilised ligand", "conditions": "0.1 µM", "remaining binding [%]": 91}
{"SMILES": "CC1CCCN1c1nccc(-c2cnn3ncccc23)n1 (stereo not shown)", "test": "binding", "conditions": "1 µM", "remaining binding [%]": 100}
{"SMILES": "Cc1cc(-n2nc(Cc3cc(F)cc(C(F)(F)F)c3)nc2C)ccc1C(N)=O", "test": "cell-free assay, competition with immobilised ligand", "conditions": "1 µM", "remaining binding [%]": 100}
{"SMILES": "O=C(c1ccc(Nc2ncc(Cl)c(-c3ccc(Cl)s3)n2)cc1)N1CCC(N2CCCC2)CC1", "test": "binding, competition with immobilised ligand", "conditions": "1 µM", "remaining binding [%]": 90}
{"SMILES": "CN(c1nccc(-c2cnn3ncccc23)n1)C1CC1", "test": "binding", "conditions": "1 µM", "remaining binding [%]": 100}
{"SMILES": "COc1ccc2cc(OCC3(C(=O)O)CN(C(=O)c4ccc(F)cc4)C3)ccc2c1", "test": "cell-free assay, competition with immobilised ligand", "conditions": "1 µM", "remaining binding [%]": 100}
